Data as given in ChEMBL document CHEMBL4152228, “Structural-based design, synthesis, and antitumor activity of novel alloxazine analogues with potential selective kinase inhibition” (Eur J Med Chem, 2018).

How the values were obtained:
[1] = target: Fibroblast growth factor receptor 1 (Homo sapiens) (UniProt P11362); assay: Inhibition of FGFR1 (unknown origin) at 10 uM by [33P]-ATP radiometric assay
In short: (§1)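 Radiometric kinase profiling: purified recombinant kinase (~10–50 nM final) with substrate, assay buffer and compound at 10 µM (control 10% DMSO). Started with 33P-ATP (50 µM stock, 0.8 µCi), run 30 min at ambient temperature, then spotted onto P81 phosphocellulose and washed in 1% phosphoric acid. Scintillation counted, no-substrate blank subtracted, single measurement, result given as % change versus control.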

[2] = target: Calcium/calmodulin-dependent protein kinase type II subunit alpha (Homo sapiens) (UniProt Q9UQM7); assay: Inhibition of CAMK2-alpha (unknown origin) at 10 uM by [33P]-ATP radiometric assay; in short: as §1
Sequence of Calcium/calmodulin-dependent protein kinase type II subunit alpha (Homo sapiens) (Q9UQM7 whole entry): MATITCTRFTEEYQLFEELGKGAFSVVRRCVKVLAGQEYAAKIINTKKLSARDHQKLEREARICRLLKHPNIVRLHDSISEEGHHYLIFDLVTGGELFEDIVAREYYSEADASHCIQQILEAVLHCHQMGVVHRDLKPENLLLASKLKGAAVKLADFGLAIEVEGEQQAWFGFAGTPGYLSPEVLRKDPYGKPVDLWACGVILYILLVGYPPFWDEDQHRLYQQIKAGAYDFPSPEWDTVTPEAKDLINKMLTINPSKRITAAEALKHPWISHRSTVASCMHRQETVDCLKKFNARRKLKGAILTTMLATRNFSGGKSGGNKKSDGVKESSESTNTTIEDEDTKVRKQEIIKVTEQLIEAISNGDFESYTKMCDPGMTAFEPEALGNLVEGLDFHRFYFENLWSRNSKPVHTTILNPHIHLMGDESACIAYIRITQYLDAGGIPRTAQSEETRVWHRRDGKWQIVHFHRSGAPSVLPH

HCT-116 = assay: Antiproliferative activity against human HCT116 cells after 72 hrs by MTT assay; type: functional, cell-based; conditions: HCT-116, 72 h
In short: (§2)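 MTT viability assay. Cells grown in RPMI-1640 with 10% heat-inactivated FBS, L-glutamine and 1% penicillin/streptomycin, used within 20 passages. Seeded at 5×10^3 cells/well, left overnight at 37 °C, then exposed to final concentrations of 0.005–50 µM (0.1% DMSO) for up to 72 h. MTT added for 3 h, formazan dissolved in DMSO, absorbance read at 550 nm. IC50 derived relative to untreated controls.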

[3] = target: Epidermal growth factor receptor (Homo sapiens) (UniProt P00533); assay: Inhibition of EGFR (unknown origin) at 10 uM by [33P]-ATP radiometric assay; in short: as §1
MCF7 [4] = assay: Induction of apoptosis in human MCF7 cells assessed as early apoptotic cells at 1 uM after 72 hrs by annexin V-FITC/propidium iodide staining-based flow cytometric method (reference value: 9%); type: functional
A2780 = assay: Antiproliferative activity against human A2780 cells after 72 hrs by MTT assay; type: functional, cell-based; conditions: A2780, 72 h; in short: as §2
[5] = target: Activin receptor type-2A (Homo sapiens) (UniProt P27037); assay: Inhibition of ACVR2A (unknown origin) at 10 uM by [33P]-ATP radiometric assay; in short: as §1
MCF7 [6] = assay: Induction of apoptosis in human MCF7 cells assessed as necrotic cells at 1 uM after 72 hrs by annexin V-FITC/propidium iodide staining-based flow cytometric method (reference value: 12.6%); type: functional
MCF7 [7] = assay: Induction of apoptosis in human MCF7 cells assessed as early apoptotic cells at 10 uM after 72 hrs by annexin V-FITC/propidium iodide staining-based flow cytometric method (reference value: 9%); type: functional
[8] = target: Calcium/calmodulin-dependent protein kinase type 1 (Homo sapiens) (UniProt Q14012); assay: Inhibition of CAMK1 (unknown origin) at 10 uM by [33P]-ATP radiometric assay; in short: as §1
Sequence of Calcium/calmodulin-dependent protein kinase type 1 (Homo sapiens) (Q14012 whole entry, looked up): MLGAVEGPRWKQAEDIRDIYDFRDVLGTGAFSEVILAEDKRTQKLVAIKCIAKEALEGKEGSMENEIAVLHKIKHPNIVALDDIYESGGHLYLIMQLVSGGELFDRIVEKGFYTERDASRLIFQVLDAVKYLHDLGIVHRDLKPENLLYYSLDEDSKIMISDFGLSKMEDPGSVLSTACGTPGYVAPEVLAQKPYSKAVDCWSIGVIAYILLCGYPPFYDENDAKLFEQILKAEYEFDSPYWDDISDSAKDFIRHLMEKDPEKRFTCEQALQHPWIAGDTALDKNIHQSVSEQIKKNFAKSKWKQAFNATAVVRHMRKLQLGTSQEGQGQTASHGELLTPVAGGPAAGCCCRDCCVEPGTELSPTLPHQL

[9] = target: Cyclin-dependent kinase 16 (Homo sapiens) (UniProt Q00536); assay: Inhibition of CDK16 (unknown origin) at 10 uM by [33P]-ATP radiometric assay; in short: as §1
Sequence of Cyclin-dependent kinase 16 (Homo sapiens) (Q00536 whole entry): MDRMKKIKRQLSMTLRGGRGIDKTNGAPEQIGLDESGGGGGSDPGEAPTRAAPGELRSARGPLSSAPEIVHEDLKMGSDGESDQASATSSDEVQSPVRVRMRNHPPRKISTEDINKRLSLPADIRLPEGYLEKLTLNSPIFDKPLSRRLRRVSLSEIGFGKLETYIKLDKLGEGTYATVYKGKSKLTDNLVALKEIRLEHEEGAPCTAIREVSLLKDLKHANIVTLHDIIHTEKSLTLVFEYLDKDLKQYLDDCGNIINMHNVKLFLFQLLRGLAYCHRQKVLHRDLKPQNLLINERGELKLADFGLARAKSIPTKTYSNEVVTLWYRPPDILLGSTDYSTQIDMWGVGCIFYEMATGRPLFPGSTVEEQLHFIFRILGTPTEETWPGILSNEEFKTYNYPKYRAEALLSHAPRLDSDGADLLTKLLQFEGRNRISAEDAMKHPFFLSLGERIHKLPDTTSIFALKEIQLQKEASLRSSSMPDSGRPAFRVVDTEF

[10] = target: Hepatocyte growth factor receptor (Homo sapiens) (UniProt P08581); assay: Inhibition of MET (unknown origin) at 10 uM by [33P]-ATP radiometric assay; in short: as §1
Sequence of Hepatocyte growth factor receptor (Homo sapiens) (P08581 whole entry): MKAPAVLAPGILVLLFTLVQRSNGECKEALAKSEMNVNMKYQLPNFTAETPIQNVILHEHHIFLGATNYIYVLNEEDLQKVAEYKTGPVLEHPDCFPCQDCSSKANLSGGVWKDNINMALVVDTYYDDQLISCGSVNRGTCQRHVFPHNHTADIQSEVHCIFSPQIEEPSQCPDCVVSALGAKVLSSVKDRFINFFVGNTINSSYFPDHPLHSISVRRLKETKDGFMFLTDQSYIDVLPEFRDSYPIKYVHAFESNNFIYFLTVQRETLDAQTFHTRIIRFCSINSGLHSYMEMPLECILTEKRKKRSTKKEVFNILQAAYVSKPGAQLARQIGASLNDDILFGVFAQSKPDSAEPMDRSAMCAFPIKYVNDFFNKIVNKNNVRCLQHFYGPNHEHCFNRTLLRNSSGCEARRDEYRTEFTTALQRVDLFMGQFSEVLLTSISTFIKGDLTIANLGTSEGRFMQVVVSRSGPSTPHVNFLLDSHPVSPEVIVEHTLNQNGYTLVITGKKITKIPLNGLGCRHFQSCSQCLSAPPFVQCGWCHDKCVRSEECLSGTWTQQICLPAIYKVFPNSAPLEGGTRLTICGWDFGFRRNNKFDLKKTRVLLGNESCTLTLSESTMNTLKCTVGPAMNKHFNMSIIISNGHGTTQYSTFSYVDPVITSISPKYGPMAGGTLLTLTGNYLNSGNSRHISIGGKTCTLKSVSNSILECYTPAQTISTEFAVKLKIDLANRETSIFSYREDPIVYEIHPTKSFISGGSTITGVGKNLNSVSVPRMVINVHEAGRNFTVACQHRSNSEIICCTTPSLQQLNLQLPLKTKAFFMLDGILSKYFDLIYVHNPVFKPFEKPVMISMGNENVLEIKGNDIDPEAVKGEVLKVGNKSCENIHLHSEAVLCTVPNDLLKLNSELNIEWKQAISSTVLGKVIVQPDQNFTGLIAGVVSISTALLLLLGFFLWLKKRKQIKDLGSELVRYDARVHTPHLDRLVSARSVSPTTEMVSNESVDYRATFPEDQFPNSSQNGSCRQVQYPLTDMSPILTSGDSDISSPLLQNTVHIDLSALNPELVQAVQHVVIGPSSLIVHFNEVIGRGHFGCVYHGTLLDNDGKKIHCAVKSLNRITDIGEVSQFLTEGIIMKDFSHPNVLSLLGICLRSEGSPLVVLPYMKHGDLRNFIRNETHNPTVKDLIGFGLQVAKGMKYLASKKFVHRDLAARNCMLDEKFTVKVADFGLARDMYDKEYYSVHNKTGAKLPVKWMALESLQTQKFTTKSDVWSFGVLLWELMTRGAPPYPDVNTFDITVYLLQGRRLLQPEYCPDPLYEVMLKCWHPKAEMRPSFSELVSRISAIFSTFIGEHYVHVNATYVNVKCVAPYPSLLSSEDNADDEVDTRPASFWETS

MCF7 [11] = assay: Induction of apoptosis in human MCF7 cells assessed as increase of early apoptotic cells after 72 hrs by annexin V-FITC/propidium iodide staining-based flow cytometric method; type: functional, cell-based
In short: (§3)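 MCF-7 cells treated 72 h at final 1, 5, 10 µM, then annexin V-FITC/PI stained in pH 7.4 HEPES binding buffer and analysed by flow cytometry. Early or late apoptotic cell fraction expressed as percent change versus vehicle control: (sample − control)/control × 100. Triplicates.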

K562 = assay: Antiproliferative activity against human K562 cells after 72 hrs by MTT assay; type: functional, cell-based; conditions: K562, 72 h
[12] = Antiproliferative activity against human WM793B cells after 72 hrs by MTT assay; type: functional, cell-based; in short: as §2
MCF7 [13] = assay: Induction of apoptosis in human MCF7 cells assessed as necrotic cells at 10 uM after 72 hrs by annexin V-FITC/propidium iodide staining-based flow cytometric method (reference value: 12.6%); type: functional
[14] = target: Mast/stem cell growth factor receptor Kit (Homo sapiens) (UniProt P10721); assay: Inhibition of c-KIT (unknown origin) at 10 uM by [33P]-ATP radiometric assay
In short: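 Radiometric kinase profiling: purified recombinant kinase (~10–50 nM final) with substrate, assay buffer and compound at 10 µM (control 10% DMSO). Started with 33P-ATP (50 µM stock, 0.8 µCi), run 30 min at ambient temperature, then spotted onto P81 phosphocellulose and washed in 1% phosphoric acid.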

MCF7 [15] = assay: Induction of apoptosis in human MCF7 cells assessed as increase of late apoptotic cells at 10 uM after 72 hrs by annexin V-FITC/propidium iodide staining-based flow cytometric method relative to control; type: functional; in short: as §3
MCF7 [16] = assay: Induction of apoptosis in human MCF7 cells assessed as late apoptotic cells at 1 uM after 72 hrs by annexin V-FITC/propidium iodide staining-based flow cytometric method (reference value: 2.6%); type: functional
MCF7 [17] = assay: Antiproliferative activity against human MCF7 cells after 72 hrs by MTT assay; type: functional, cell-based; conditions: MCF7, 72 h; in short: as §2
[18] = target: Mitogen-activated protein kinase 3 (Homo sapiens) (UniProt P27361); assay: Inhibition of ERK1 (unknown origin) at 10 uM by [33P]-ATP radiometric assay; in short: as §1
Sequence of Mitogen-activated protein kinase 3 (Homo sapiens) (P27361 whole entry): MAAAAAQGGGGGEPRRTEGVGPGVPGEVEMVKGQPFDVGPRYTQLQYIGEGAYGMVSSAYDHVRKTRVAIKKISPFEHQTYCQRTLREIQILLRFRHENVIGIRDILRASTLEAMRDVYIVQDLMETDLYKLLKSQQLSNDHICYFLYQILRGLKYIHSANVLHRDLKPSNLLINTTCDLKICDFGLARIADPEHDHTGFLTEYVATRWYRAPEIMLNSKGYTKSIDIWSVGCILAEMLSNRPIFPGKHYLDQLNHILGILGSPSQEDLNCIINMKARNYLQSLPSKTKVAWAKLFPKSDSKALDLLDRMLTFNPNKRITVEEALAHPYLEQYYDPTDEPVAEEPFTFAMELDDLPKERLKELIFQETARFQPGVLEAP

[19] = target: Protein kinase C beta type (Homo sapiens) (UniProt P05771); assay: Inhibition of PCK-beta2 (unknown origin) at 10 uM by [33P]-ATP radiometric assay; in short: as §1
Sequence of Protein kinase C beta type (Homo sapiens) (P05771 2-671 limits assumed): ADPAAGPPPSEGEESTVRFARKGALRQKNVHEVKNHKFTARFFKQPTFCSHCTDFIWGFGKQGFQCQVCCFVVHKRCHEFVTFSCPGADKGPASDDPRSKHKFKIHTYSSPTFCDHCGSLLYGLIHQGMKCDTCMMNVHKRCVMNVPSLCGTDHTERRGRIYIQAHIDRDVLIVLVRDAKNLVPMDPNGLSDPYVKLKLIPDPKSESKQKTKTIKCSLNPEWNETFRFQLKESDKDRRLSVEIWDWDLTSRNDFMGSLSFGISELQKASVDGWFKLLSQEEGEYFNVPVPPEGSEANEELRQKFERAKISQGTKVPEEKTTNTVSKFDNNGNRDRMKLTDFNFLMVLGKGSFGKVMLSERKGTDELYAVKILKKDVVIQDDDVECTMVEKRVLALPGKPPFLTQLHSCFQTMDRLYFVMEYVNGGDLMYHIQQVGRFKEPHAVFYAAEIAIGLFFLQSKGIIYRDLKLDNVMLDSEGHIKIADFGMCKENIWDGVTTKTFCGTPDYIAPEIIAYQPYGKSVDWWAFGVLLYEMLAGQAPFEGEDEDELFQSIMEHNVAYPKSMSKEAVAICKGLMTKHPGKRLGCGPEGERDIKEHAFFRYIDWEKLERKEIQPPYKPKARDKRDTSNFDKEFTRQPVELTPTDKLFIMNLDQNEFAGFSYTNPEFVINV

[20] = target: Vascular endothelial growth factor receptor 1 (Homo sapiens) (UniProt P17948); assay: Inhibition of FLT1 (unknown origin) at 10 uM by [33P]-ATP radiometric assay; in short: as §1
[21] = target: Mitogen-activated protein kinase 8 (Homo sapiens) (UniProt P45983); assay: Inhibition of JNK1 (unknown origin) at 10 uM by [33P]-ATP radiometric assay; in short: as §1
Sequence of Mitogen-activated protein kinase 8 (Homo sapiens) (P45983 whole entry): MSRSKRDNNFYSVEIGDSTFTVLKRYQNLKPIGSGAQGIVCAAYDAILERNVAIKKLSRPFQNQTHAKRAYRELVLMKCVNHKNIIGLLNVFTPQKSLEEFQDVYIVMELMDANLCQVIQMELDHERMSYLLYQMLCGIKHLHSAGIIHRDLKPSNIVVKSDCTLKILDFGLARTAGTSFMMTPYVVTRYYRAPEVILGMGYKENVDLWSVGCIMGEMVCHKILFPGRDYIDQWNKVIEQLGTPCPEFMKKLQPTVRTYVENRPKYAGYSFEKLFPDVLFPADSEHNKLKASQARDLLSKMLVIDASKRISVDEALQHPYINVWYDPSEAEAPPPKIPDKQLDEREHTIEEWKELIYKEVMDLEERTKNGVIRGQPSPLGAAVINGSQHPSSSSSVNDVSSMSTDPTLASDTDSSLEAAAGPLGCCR

MCF7 [22] = assay: Induction of apoptosis in human MCF7 cells assessed as early apoptotic cells at 5 uM after 72 hrs by annexin V-FITC/propidium iodide staining-based flow cytometric method (reference value: 9%); type: functional
[23] = target: Casein kinase I isoform alpha (Homo sapiens) (UniProt P48729); assay: Inhibition of CK1alpha1 (unknown origin) at 10 uM by [33P]-ATP radiometric assay; in short: as §1
MCF7 [24] = assay: Induction of apoptosis in human MCF7 cells assessed as viable cells at 1 uM after 72 hrs by annexin V-FITC/propidium iodide staining-based flow cytometric method (reference value: 76%); type: functional; conditions: MCF7, 72 h, read-out: Activity
MCF7 [25] = assay: Induction of apoptosis in human MCF7 cells assessed as late apoptotic cells at 10 uM after 72 hrs by annexin V-FITC/propidium iodide staining-based flow cytometric method (reference value: 2.6%); type: functional
MCF7 [26] = assay: Induction of apoptosis in human MCF7 cells assessed as increase of early apoptotic cells at 1 to 10 uM after 72 hrs by annexin V-FITC/propidium iodide staining-based flow cytometric method relative to control; type: functional; in short: as §3
MCF7 [27] = assay: Induction of apoptosis in human MCF7 cells assessed as viable cells at 10 uM after 72 hrs by annexin V-FITC/propidium iodide staining-based flow cytometric method (reference value: 76%); type: functional; conditions: MCF7, 72 h, read-out: Activity
MCF7 [28] = assay: Induction of apoptosis in human MCF7 cells assessed as late apoptotic cells at 5 uM after 72 hrs by annexin V-FITC/propidium iodide staining-based flow cytometric method (reference value: 2.6%); type: functional
MCF7 [29] = assay: Induction of apoptosis in human MCF7 cells assessed as viable cells at 5 uM after 72 hrs by annexin V-FITC/propidium iodide staining-based flow cytometric method (reference value: 76%); type: functional; conditions: MCF7, 72 h, read-out: Activity
MCF7 [30] = assay: Induction of apoptosis in human MCF7 cells assessed as necrotic cells at 5 uM after 72 hrs by annexin V-FITC/propidium iodide staining-based flow cytometric method (reference value: 12.6%); type: functional
[31] = target: Receptor tyrosine-protein kinase erbB-2 (Homo sapiens) (UniProt P04626); assay: Inhibition of HER2 (unknown origin) at 10 uM by [33P]-ATP radiometric assay; in short: as §1

Sequence of Fibroblast growth factor receptor 1 (Homo sapiens) (P11362 22-822 limits assumed): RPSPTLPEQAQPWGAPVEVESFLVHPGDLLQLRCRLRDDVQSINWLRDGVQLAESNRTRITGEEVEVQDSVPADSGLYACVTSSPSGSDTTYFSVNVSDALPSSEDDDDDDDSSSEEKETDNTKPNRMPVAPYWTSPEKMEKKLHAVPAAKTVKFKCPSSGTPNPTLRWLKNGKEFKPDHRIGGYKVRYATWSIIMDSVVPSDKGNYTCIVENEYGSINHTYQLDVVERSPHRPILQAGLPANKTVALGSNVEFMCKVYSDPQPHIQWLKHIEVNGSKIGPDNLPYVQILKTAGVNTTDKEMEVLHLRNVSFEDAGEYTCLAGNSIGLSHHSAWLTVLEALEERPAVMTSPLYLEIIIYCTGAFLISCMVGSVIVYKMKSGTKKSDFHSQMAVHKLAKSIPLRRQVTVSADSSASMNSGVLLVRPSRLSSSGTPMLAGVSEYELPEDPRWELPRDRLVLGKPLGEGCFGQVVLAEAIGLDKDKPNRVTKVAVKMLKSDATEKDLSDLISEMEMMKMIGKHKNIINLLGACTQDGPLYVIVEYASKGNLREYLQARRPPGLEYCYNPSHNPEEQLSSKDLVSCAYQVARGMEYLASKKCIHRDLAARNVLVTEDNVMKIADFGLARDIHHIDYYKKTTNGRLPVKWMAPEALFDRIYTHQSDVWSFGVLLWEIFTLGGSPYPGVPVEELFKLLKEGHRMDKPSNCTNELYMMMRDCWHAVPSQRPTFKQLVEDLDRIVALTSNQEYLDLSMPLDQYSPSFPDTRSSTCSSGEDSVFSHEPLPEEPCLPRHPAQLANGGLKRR

Row | Structure (SMILES) | inhibition [1] | inhibition [2] | IC50 (HCT-116) | inhibition [3] | Activity (MCF7 [4]) | IC50 (A2780) | inhibition [5] | Activity (MCF7 [6]) | Activity (MCF7 [7]) | inhibition [8] | inhibition [9] | inhibition [10] | Activity (MCF7 [11]) | IC50 (K562) | IC50 [12] | inhibition [14] | IC50 (MCF7 [17]) | inhibition [18] | inhibition [19] | inhibition [21] | also measured
1 | COc1ccc(CCN2CCC(Nc3nc4nc5ccc(C)cc5nc4c(=O)[nH]3)CC2)cc1 | 1% | 4% | 170 nM | -2% | 12.4% | 200 nM | -5% | 7.6% | 20.7% | 19% | 18% | 7% | Dose-dependent effect | > 50000 nM | > 50000 nM | -7% | 160 nM | 8% | 7% | 10% | Activity (MCF7 [13]): 4.8%; fold change (FC) (MCF7 [15]): 12; Activity (MCF7 [16]): 13.3%; inhibition [20]: -5%; Activity (MCF7 [22]): 18%; inhibition [23]: 9%; viability at 1 µM (MCF7 [24]): 66.7%; Activity (MCF7 [25]): 30%; fold change (FC) (MCF7 [26]): 2; viability at 10 µM (MCF7 [27]): 44.6%; Activity (MCF7 [28]): 14.1%; viability at 5 µM (MCF7 [29]): 64.1%; Activity (MCF7 [30]): 3.6%
2 | Cc1ccc(NC(=O)c2ccc(CN3CCN(C)CC3)cc2)cc1Nc1nccc(-c2cccnc2)n1 [IMATINIB] | 1% | 1% | 19700 nM | 9% | – | 8900 nM | -2% | – | – | 10% | 10% | 10% | – | 3430 nM | – | – | 7120 nM | -2% | 10% | – | inhibition [23]: 11%
3 | CN1CCN(Cc2ccc(CNc3nc4nc5ccc(Cl)cc5cc4c(=O)[nH]3)cc2)CC1 | 37% | -6% | 720 nM | 16% | – | 540 nM | – | – | – | 14% | 11% | 9% | – | 26800 nM | > 50000 nM | 60% | 620 nM | 6% | 5% | -5% | inhibition [31]: 8%
4 | COc1ccc2nc3nc(NCc4ccc(CN(C)C)cc4)[nH]c(=O)c3nc2c1 | – | – | 1300 nM | – | 11.7% | 700 nM | – | 16.2% | 22.1% | – | – | – | Dose-dependent effect | > 50000 nM | > 50000 nM | – | 550 nM | – | – | – | Activity (MCF7 [13]): 5.9%; Activity (MCF7 [16]): 4.8%; Activity (MCF7 [22]): 17%; viability at 1 µM (MCF7 [24]): 67.3%; Activity (MCF7 [25]): 12%; fold change (FC) (MCF7 [26]): 2; viability at 10 µM (MCF7 [27]): 60%; Activity (MCF7 [28]): 7.9%; viability at 5 µM (MCF7 [29]): 67.4%; Activity (MCF7 [30]): 7.7%
5 | Cc1ccc2nc3nc(NCc4ccc(CN5CCN(C)CC5)cc4)[nH]c(=O)c3cc2c1 | 50% | 0% | 820 nM | 12% | – | 320 nM | – | – | – | 18% | -1% | 18% | – | 13500 nM | 10500 nM | 36% | 530 nM | 5% | 3% | -4% | inhibition [31]: 4%
